The record followed here is article PMC5598146 (Toxicology Reports, 2015).

Data set [1] relates to S. typhimurium strains TA98 and TA100. The data set is described as follows: Abbreviated Ames. The class given is cell-based. The gist of the method: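 Salmonella TA98 and TA100 plate-incorporation assay per OECD 471, run with and without rat liver S9. Test compound and its decarboxylated impurity were tested at concentrations up to and including 5000 µg/plate, with vehicle and positive controls. Revertant colony counts were compared with vehicle control, and bacterial toxicity was recorded.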

A short description of data set [2]: Relative oral bioavailability of sodium, phosphate and hemisulfate salts in rats. The class given is in vivo, Sprague-Dawley rats. Conditions: single oral 30 mg/kg, male rats. The gist of the method:
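Male Sprague-Dawley rats, 4/group, received a single 30 mg/kg oral gavage dose in 1% methylcellulose of either parent acid or its sodium, phosphate or sulfate salt. Jugular-catheter blood was drawn at about 15 and 30 min and at 1, 2, 4, 8 and 24 h. Plasma parent was measured by LC/MS/MS with an internal standard. Relative AUClast and Cmax were corrected for molecular-weight differences.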

Each structure is given as a SMILES string.

Take `Cc1cc(N)c2c(OCC(C)(C)C(=O)NC(C)C)cccc2n1` [S9379, 4-amino-5-(3-(isopropylamino)-2,2-dimethyl-3-oxopropoxy)-2-methylquinoline]: the “Concentration with cytotoxicity (reduction in the background lawn)” value in data set [1] (TA98 and TA100 without metabolic activation) is 5000 μg/plate. The “Mutagenicity, result” value in data set [1] (plate incorporation, up to 5000 μg/plate, ±S9) is “not mutagenic”.

A word on the Cmax: it is the maximum level reached in the sampled fluid or tissue. Turning to `Cc1nc2cccc(OCC(C)(C)C(=O)NC(C)C)c2c(N)c1C(=O)O.Cc1nc2cccc(OCC(C)(C)C(=O)NC(C)C)c2c(N)c1C(=O)O.O=S(=O)(O)O` [S1638], the Cmax/Equiv. dose in data set [2] worked out at 1.377 ng/mL/mg/kg. In addition, the maximum concentration (Cmax) in data set [2] (S9632 measured in plasma) amounted to 34.80 ± 7.55 ng/mL. Further, in data set [2] (corrected for molecular weight, 30 mg/kg), the “%Cmax Relative to S9632” value was 106.7%.
